From ChEMBL document CHEMBL2375298, “Isolation, structure determination, and anti-HIV evaluation of tigliane-type diterpenes and biflavonoid from Stellera chamaejasme” (J Nat Prod, 2013)
The source made the active and inactive calls. The calls are words filed in the database; no cut-off is given here.

Legend:
MT4 = assay: Cytotoxicity against human MT4 cells by CellTitre-Glo luminescent assay; assay type: cell-based
[1] = system: Human immunodeficiency virus 1; assay: Antiviral activity against HIV-1 NL4-3 infected in human MT4 cells assessed as inhibition of viral replication after 4 days by ELISA; assay type: functional
Method in brief: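 MT4 cells infected with HIV-1 NL4-3 at MOI 0.001 in presence of graded compound concentrations; fresh medium with compound added 48 h post-infection to sustain growth. Replication measured by p24 ELISA on day 4 post-infection. EC90 (concentration inhibiting replication by 90%) calculated from dose-response.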

[2] = Human immunodeficiency virus 1, NL4-3, MT4, 96 h

C=C(C)[C@@]12C[C@@H](COC(=O)c3ccccc3)[C@@]34OC5(O[C@@H]1[C@@H]3[C@@H]1O[C@]1(CO)[C@@H](O)[C@@]1(O)[C@H]4[C@H]([C@H](C)[C@@H]1OC(=O)c1ccccc1)[C@H](C)CCCCCC[C@H]5O)O2 [GNIDIMACRIN]
IC50 (MT4): 4.3 µM | EC90 [1, 2]: 0.0004 µM

COc1ccc([C@@H]2Oc3cc(OC)cc(O)c3C(=O)[C@H]2[C@@H]2C(=O)c3c(O)cc(O)cc3O[C@H]2c2ccc(O)cc2)cc1
IC50 (MT4): 17.5 µM | EC90 [1, 2]: 4.21 µM

C=C(C)[C@]12C[C@@H](COC(C)=O)[C@@]34O[C@]5(O[C@@H]1[C@@H]3[C@@H]1O[C@]1(CO)[C@@H](O)[C@@]1(O)[C@H]4[C@H]([C@H](C)[C@@H]1OC(=O)c1ccccc1)[C@H](C)CCCCCC[C@H]5O)O2
IC50 (MT4): 4.3 µM | EC90 [1, 2]: 0.0004 µM

COc1ccc([C@@H]2Oc3cc(O)cc(O)c3C(=O)[C@@H]2[C@H]2C(=O)c3c(O)cc(OC)cc3O[C@H]2c2ccc(OC)cc2)cc1
EC90 [1]: inactive

CC/C=C\C/C=C\CCC(=O)O[C@@]12[C@H](OC(=O)c3ccccc3)[C@@H](C)[C@@]3(O)[C@@H](C=C(CO)C[C@]4(O)C(=O)C(C)=C[C@@H]34)[C@@H]1C2(C)C
IC50 (MT4): 7.8 µM | EC90 [1, 2]: 0.0068 µM

COc1cc(/C=C/C(=O)OCCCCCCCCCCCCCCCCCCCCCC(=O)OCC(O)CO)ccc1O (configuration not stated)
IC50 (MT4): 16.2 µM

CCCCCCCC(=O)O[C@@]12[C@H](OC(=O)c3ccccc3)[C@@H](C)[C@]3(O)[C@@H]4C=C(C)C(=O)[C@@]4(O)[C@H](O)C(CO)=C[C@H]3[C@@H]1C2(C)C
IC50 (MT4): 17.2 µM | EC90 [1, 2]: 0.0038 µM

CCCCCCCCCC(=O)O[C@@]12[C@H](OC(=O)c3ccccc3)[C@@H](C)[C@@]3(O)[C@H]([C@@H]1C2(C)C)[C@@H](OO)C(CO)=C[C@]1(O)C(=O)C(C)=C[C@@H]31
IC50 (MT4): 3.5 µM | EC90 [1, 2]: 0.49 µM

CCCCCCCCCC(=O)O[C@@]12[C@H](OC(=O)c3ccccc3)[C@@H](C)[C@@]3(O)[C@@H](C=C(CO)C[C@]4(O)C(=O)C(C)=C[C@@H]34)[C@@H]1C2(C)C [STELLERARIN]
IC50 (MT4): 5.1 µM | EC90 [1, 2]: 0.0005 µM

COc1ccc([C@@H]2Oc3cc(O)cc(O)c3C(=O)[C@@H]2[C@H]2C(=O)c3c(O)cc(O)cc3O[C@H]2c2ccc(OC)cc2)cc1
EC90 [1]: inactive

CCCCC/C=C\CCC(=O)O[C@@]12[C@H](OC(=O)c3ccccc3)[C@@H](C)[C@@]3(O)[C@@H](C=C(CO)C[C@]4(O)C(=O)C(C)=C[C@@H]34)[C@@H]1C2(C)C
IC50 (MT4): 4.7 µM | EC90 [1, 2]: 0.00066 µM

CCCCCCCC(=O)O[C@@]12[C@H](OC(=O)c3ccccc3)[C@@H](C)[C@@]3(O)[C@H]([C@@H]1C2(C)C)[C@@H](OO)C(CO)=C[C@]1(O)C(=O)C(C)=C[C@@H]31
IC50 (MT4): 15.8 µM | EC90 [1, 2]: 1.52 µM

O=C(/C=C/CCc1ccccc1)c1ccccc1
EC90 [1]: inactive
